Laboratory results: paper PMC2735267 (Neuropharmacology, 2009)
Where two headings read alike, the source gives them in different places. Marks after values point to notes of the source that are not given here.

Experiments:
[1] = tested on: cytisine-sensitive [125I]epibatidine binding sites; assay type: in vivo, DBA/2J mice; settings: for Cytisine-sensitive [125I]epibatidine binding: 3-IC 0.2 mg/kg/h iv 7 days; for Cytisine-sensitive [125I]epibatidine binding % change: 3-IC 0.2 mg/kg/h iv 7 days vs saline
human α4β2 = settings: read-out: Ki human α4β2; expressed in Xenopus oocytes; ref Slater et al., 2003; cited from earlier work
β2*-nAChR = β2*-nAChR (Mus musculus, UniProt O70174+Q9ERK7); assay: biochemical; assay type: binding, C57BL/6J mice; settings: read-out: [125I]epibatidine (β4 -/-) Ki; inferior colliculi, β4-/- mice; 200 pM ligand
[2] = tested on: [125I]epibatidine binding sites (β2*- and β4*-nAChR); set-up: species or system C57BL/6J mice; settings: inferior colliculus, wild-type
β4 null mutant mice = assay: 3-IC-induced hypothermia in β4 null mutant and wild-type mice; assay type: in vivo, mouse; settings: 0.2 mg/kg ip
How it was run: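 Null mutants were backcrossed onto C57BL/6J for at least 10 generations, genotyped from tail DNA, and compared with wild-type mice (β2-/- n = 5; β4-/- n = 5). Test compound was given at 0.2 mg/kg IP in 10 µl/g body weight. Rectal temperature was taken every 5 minutes with a peanut-oil-lubricated probe inserted 1.5 cm. Data are mean ± SEM, analysed by repeated-measures ANOVA (time × genotype).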

α7-nAChR = α7-nAChR (Mus musculus, UniProt P49582); assay: biochemical; assay type: binding, C57BL/6J mice; settings: read-out: [125I]α-bungarotoxin (WT) Ki; […]; 0.5 nM ligand; one-site model
α7* nAChR binding sites = assay type: in vivo, DBA/2J mice; settings: cerebral cortex membranes; 0.2 mg/kg/h iv 7 days
DBA/2J mice [3] = assay: Chronic intravenous 3-IC infusion and tolerance test; assay type: in vivo, mouse
human α7 = settings: read-out: Ki human α7; expressed in Xenopus oocytes; ref Slater et al., 2003; cited from earlier work
[4] = tested on: cytisine-resistant [125I]epibatidine binding sites (mixed population of nAChR); settings: membranes, any brain region analyzed; 0.2 mg/kg/h iv 7 days
DBA/2J mice [5] = assay: 3-IC-induced hypothermia; assay type: in vivo, mouse
α7* receptors = settings: read-out: Ki α7* receptors in rat brain; ref Abin-Carriquiry et al., 2006; cited from earlier work
[3H]dopamine release = read-out: EC50 [3H]dopamine release; rat striatal synaptosomes; ref Abin-Carriquiry et al., 2006; cited from earlier work
α4β2* receptors = settings: read-out: Ki α4β2* receptors in rat brain; ref Abin-Carriquiry et al., 2006; cited from earlier work
[6] = tested on: A85380-resistant [125I]epibatidine binding sites (mainly α3β4* nAChR); settings: membranes; 0.2 mg/kg/h iv 7 days
[7] = tested on: [3H]noradrenaline release; settings: read-out: EC50 [3H]noradrenaline release; rat hippocampal slices; ref Abin-Carriquiry et al., 2006; cited from earlier work
[8] = dorsolateral geniculate nucleus
[9] = superior colliculus (optic nerve)
[10] = superior colliculus (sup. gray)

β2*-nAChR, sequence (O70174 31-629): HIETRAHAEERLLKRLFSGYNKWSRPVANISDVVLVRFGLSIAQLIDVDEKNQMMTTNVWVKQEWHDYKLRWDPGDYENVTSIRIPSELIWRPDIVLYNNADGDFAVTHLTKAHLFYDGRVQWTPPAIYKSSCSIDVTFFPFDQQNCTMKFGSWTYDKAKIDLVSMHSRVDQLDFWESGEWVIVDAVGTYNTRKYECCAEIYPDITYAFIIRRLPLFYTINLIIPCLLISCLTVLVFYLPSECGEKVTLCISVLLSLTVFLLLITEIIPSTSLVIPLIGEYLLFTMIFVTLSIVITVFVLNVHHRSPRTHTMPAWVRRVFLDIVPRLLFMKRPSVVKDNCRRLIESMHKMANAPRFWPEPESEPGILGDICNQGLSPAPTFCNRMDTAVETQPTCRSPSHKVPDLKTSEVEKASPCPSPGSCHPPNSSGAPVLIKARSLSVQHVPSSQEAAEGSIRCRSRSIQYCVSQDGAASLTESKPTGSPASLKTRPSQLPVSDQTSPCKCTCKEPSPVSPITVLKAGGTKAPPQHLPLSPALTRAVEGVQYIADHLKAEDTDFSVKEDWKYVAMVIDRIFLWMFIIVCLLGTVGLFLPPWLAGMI
β2*-nAChR, sequence (Q9ERK7 26-501): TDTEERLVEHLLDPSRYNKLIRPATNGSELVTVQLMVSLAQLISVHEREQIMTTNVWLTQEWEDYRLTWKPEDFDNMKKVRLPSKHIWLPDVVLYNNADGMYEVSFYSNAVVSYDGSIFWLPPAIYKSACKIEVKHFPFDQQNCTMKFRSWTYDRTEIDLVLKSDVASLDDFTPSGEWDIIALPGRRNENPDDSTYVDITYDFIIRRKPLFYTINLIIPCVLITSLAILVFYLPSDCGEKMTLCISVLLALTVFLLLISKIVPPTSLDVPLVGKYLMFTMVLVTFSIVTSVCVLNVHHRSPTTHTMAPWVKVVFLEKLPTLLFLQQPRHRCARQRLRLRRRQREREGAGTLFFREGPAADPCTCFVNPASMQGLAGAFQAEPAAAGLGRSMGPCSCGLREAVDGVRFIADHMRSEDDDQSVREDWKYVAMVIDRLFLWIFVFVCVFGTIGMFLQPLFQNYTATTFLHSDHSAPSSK
α7-nAChR, sequence (P49582 23-502): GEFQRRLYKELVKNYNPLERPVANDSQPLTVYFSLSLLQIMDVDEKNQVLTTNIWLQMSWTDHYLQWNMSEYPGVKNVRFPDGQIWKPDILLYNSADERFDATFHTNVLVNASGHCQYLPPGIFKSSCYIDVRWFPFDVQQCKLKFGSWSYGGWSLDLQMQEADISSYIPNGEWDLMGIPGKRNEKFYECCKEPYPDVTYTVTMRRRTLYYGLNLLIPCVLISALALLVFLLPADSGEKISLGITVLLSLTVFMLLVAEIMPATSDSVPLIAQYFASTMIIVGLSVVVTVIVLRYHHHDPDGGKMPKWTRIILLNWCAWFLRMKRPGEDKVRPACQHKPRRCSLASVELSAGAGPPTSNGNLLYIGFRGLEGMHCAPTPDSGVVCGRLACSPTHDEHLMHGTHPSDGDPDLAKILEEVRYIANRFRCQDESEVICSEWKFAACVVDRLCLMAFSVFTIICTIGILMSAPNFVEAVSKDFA

O=c1c(I)ccc2n1C[C@@H]1CNC[C@H]2C1 [3-IC, 3-iodocytisine]
Cytisine-sensitive [125I]epibatidine binding ([1]; anterior olfactory nucleus): 16.1 ± 1.4 fmol/mg
Cytisine-sensitive [125I]epibatidine binding % change ([1]; anterior olfactory nucleus): 53.5%
Cytisine-sensitive [125I]epibatidine binding ([1]; anteromedial thalamic nucleus): 50.3 ± 4.0 fmol/mg
Cytisine-sensitive [125I]epibatidine binding % change ([1]; anteromedial thalamic nucleus): -0.8%
Cytisine-sensitive [125I]epibatidine binding ([1]; caudate putamen): 20.3 ± 1.9 fmol/mg
Cytisine-sensitive [125I]epibatidine binding % change ([1]; caudate putamen): 68.3 * %
Cytisine-sensitive [125I]epibatidine binding ([1]; cingulate cortex): 23.6 ± 1.5 fmol/mg
Cytisine-sensitive [125I]epibatidine binding % change ([1]; cingulate cortex): 42.0%
Cytisine-sensitive [125I]epibatidine binding ([1]; dentate gyrus (granular layer)): 12.3 ± 0.6 fmol/mg
Cytisine-sensitive [125I]epibatidine binding % change ([1]; dentate gyrus (granular layer)): 46.8 * %
Cytisine-sensitive [125I]epibatidine binding [1, 8]: 70.7 ± 3.9 fmol/mg
Cytisine-sensitive [125I]epibatidine binding % change [1, 8]: 9.7%
Cytisine-sensitive [125I]epibatidine binding ([1]; dorsomedial thalamic nucleus): 52.9 ± 5.2 fmol/mg
Cytisine-sensitive [125I]epibatidine binding % change ([1]; dorsomedial thalamic nucleus): -4.5%
Cytisine-sensitive [125I]epibatidine binding ([1]; fasciculus retroflexus): 40.2 ± 4.0 fmol/mg
Cytisine-sensitive [125I]epibatidine binding % change ([1]; fasciculus retroflexus): 1.0%
Cytisine-sensitive [125I]epibatidine binding ([1]; hippocampus (CA1-3)): 9.0 ± 0.2 fmol/mg
Cytisine-sensitive [125I]epibatidine binding % change ([1]; hippocampus (CA1-3)): 56.3 *** %
Cytisine-sensitive [125I]epibatidine binding ([1]; inferior colliculus (central)): 12.2 ± 2.5 fmol/mg
Cytisine-sensitive [125I]epibatidine binding % change ([1]; inferior colliculus (central)): 97.2 * %
Cytisine-sensitive [125I]epibatidine binding ([1]; inferior colliculus (dorsal)): 22.8 ± 2.1 fmol/mg
Cytisine-sensitive [125I]epibatidine binding % change ([1]; inferior colliculus (dorsal)): 68.7 * %
Cytisine-sensitive [125I]epibatidine binding ([1]; inferior colliculus (external)): 16.8 ± 2.1 fmol/mg
Cytisine-sensitive [125I]epibatidine binding % change ([1]; inferior colliculus (external)): 88.9 * %
Cytisine-sensitive [125I]epibatidine binding ([1]; interpeduncular nucleus): 194.7 ± 42.8 fmol/mg
Cytisine-sensitive [125I]epibatidine binding % change ([1]; interpeduncular nucleus): -0.6%
Cytisine-sensitive [125I]epibatidine binding ([1]; medial geniculate nucleus): 49.4 ± 8.2 fmol/mg
Cytisine-sensitive [125I]epibatidine binding % change ([1]; medial geniculate nucleus): 27.2%
Cytisine-sensitive [125I]epibatidine binding ([1]; medial habenula): 171.3 ± 36.4 fmol/mg
Cytisine-sensitive [125I]epibatidine binding % change ([1]; medial habenula): 52.6%
Cytisine-sensitive [125I]epibatidine binding ([1]; nucleus accumbens): 15.9 ± 2.1 fmol/mg
Cytisine-sensitive [125I]epibatidine binding % change ([1]; nucleus accumbens): 91.8 * %
Cytisine-sensitive [125I]epibatidine binding ([1]; olfactory tubercle): 14.5 ± 1.6 fmol/mg
Cytisine-sensitive [125I]epibatidine binding % change ([1]; olfactory tubercle): 83.5 * %
Cytisine-sensitive [125I]epibatidine binding ([1]; optic tract): 15.1 ± 2.9 fmol/mg
Cytisine-sensitive [125I]epibatidine binding % change ([1]; optic tract): 126.2%
Cytisine-sensitive [125I]epibatidine binding % change ([1]; optic tract, listed as 3-iodocytisine): 126.2 * %
Cytisine-sensitive [125I]epibatidine binding ([1]; parietal cortex (layers 1-3)): 9.1 ± 1.0 fmol/mg
Cytisine-sensitive [125I]epibatidine binding % change ([1]; parietal cortex (layers 1-3)): 71.7 * %
Cytisine-sensitive [125I]epibatidine binding ([1]; parietal cortex (layers 4-6)): 19.0 ± 1.6 fmol/mg
Cytisine-sensitive [125I]epibatidine binding % change ([1]; parietal cortex (layers 4-6)): 79.7 * %
Cytisine-sensitive [125I]epibatidine binding ([1]; retrosplenial Cortex): 26.6 ± 2.7 fmol/mg
Cytisine-sensitive [125I]epibatidine binding % change ([1]; retrosplenial Cortex): 35.6%
Cytisine-sensitive [125I]epibatidine binding ([1]; subiculum): 41.7 ± 3.8 fmol/mg
Cytisine-sensitive [125I]epibatidine binding % change ([1]; subiculum): 27.8%
Cytisine-sensitive [125I]epibatidine binding ([1]; substantia nigra): 43.6 ± 7.3 fmol/mg
Cytisine-sensitive [125I]epibatidine binding % change ([1]; substantia nigra): 38.0%
Cytisine-sensitive [125I]epibatidine binding [1, 9]: 47.3 ± 2.2 fmol/mg
Cytisine-sensitive [125I]epibatidine binding % change [1, 9]: 60.6 *** %
Cytisine-sensitive [125I]epibatidine binding [1, 10]: 51.2 ± 4.4 fmol/mg
Cytisine-sensitive [125I]epibatidine binding % change [1, 10]: 50.2 ** %
Cytisine-sensitive [125I]epibatidine binding ([1]; ventral tegmental area): 25.1 ± 1.5 fmol/mg
Cytisine-sensitive [125I]epibatidine binding % change ([1]; ventral tegmental area): 45.2%
Cytisine-sensitive [125I]epibatidine binding % change ([1]; ventral tegmental area, listed as 3-iodocytisine): 45.2 * %
Cytisine-sensitive [125I]epibatidine binding ([1]; ventromedial thalamic nucleus): 50.7 ± 1.5 fmol/mg
Cytisine-sensitive [125I]epibatidine binding % change ([1]; ventromedial thalamic nucleus): -0.8%
Cytisine-sensitive [125I]epibatidine binding ([1]; zona incerta): 13.7 ± 1.2 fmol/mg
Cytisine-sensitive [125I]epibatidine binding % change ([1]; zona incerta): 55.3 * %
Ki (human α4β2): 0.7 nM
Ki (β2*-nAChR): 0.128 ± 0.003 nM
difference in affinity for the two [125I]epibatidine binding sites [2]: 1.6 fold
maximal hypothermia (β4 null mutant mice; β4+/+ mice): 7.9 ± 0.3 °C
maximal hypothermia (β4 null mutant mice; β4-/- mice): 2.9 ± 0.4 °C
Ki (α7-nAChR): 2.2 ± 1.2 nM
increase in [125I]α-bungarotoxin binding sites compared to saline (α7* nAChR binding sites): 58%
tolerance after chronic infusion (DBA/2J mice [3]; 0.2 mg/kg/h iv 7 days): did not elicit tolerance
decrease of body temperature during infusion (DBA/2J mice [3]; after 24 hours of continuous intravenous infusion of 0.5 mg/kg/h): 13 ± 0.3 °C
infusion doses that elicited tremors (DBA/2J mice [3]; continuous intravenous infusion): higher than 0.2 mg/kg/h
Ki (human α7): 7 nM
density of cytisine-resistant [125I]epibatidine binding sites vs saline [4]: No significant differences
decrease of basal temperature (DBA/2J mice [5]; 0.2 mg/kg ip acute, DBA/2J): 7.7 ± 0.5 °C
tremors or diarrhea (DBA/2J mice [5]; 0.2 mg/kg ip, DBA/2J and C57BL/6J): without inducing tremors or diarrhea
maximal temperature decrease (DBA/2J mice [5]; 1 mg/kg ip, DBA/2J): 11.9 ± 0.4 °C
time of maximal hypothermia after 3-IC injection, saline pretreated (DBA/2J mice [5]; 3-IC 0.2 mg/kg, DBA/2J): 40 min
seizures (DBA/2J mice [5]; any dose tested (0.05-1 mg/kg ip), DBA/2J and C57BL/6J): no seizures were noted
maximal 3-IC-induced hypothermia after saline pretreatment (DBA/2J mice [5]; hexamethonium experiment, 3-IC 0.2 mg/kg, DBA/2J): 8.10 ± 0.63 °
doses at which tremors were seen (DBA/2J mice [5]; ip acute, DBA/2J and C57BL/6J): above 0.5 mg/kg
ED50 for hypothermia (DBA/2J mice [5]; ip, DBA/2J, maximal drop in temperature): 0.15 ± 0.04 mg/kg
3-IC-induced hypothermia after saline pretreatment (DBA/2J mice [5]; mecamylamine experiment, 3-IC 0.2 mg/kg ip, DBA/2J): 8.50 ± 0.42 °C
Ki (α7* receptors): 115 nM
EC50 ([3H]dopamine release): 11 nM
Ki (α4β2* receptors): 0.17 nM
A85380 resistant component of [125I]epibatidine binding [6]: unmodified
EC50 [7]: 220 nM
